Calls of active or inactive are those of the source. The calls are words filed in the database; no cut-off is given here.
Legend:
[1] = (§1) Inhibition of Kaposi's sarcoma herpesvirus C-terminal His-tagged oligomerization deficient LANA DBD (1008 to 1146 residues) K1055E/K1138S/K1140D/K1141D/R1039Q/R1040Q/A1121E/K1109A/D1110A mutant expressed in Escherichia coli BL21(DE3) assessed as inhibition of LANA interaction with fluorescently-labelled viral DNA LBS2 probe preincubated with LANA-DBD for 60 mins followed by addition of DNA probe and measured after 90 mins by flourescence polarization assay; design: species or system Human gammaherpesvirus 8
Method in brief: (§2)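 FP competition of DNA binding, using the oligomerization-deficient LANA DBD mutant (aa 1008-1146, nine point mutations). Probes were LBS1, LBS2 or LBS3. Values are IC50 from the average of duplicates ± standard deviation.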

[2] = system: Human gammaherpesvirus 8; assay: (§3) Inhibition of Kaposi's sarcoma herpesvirus C-terminal His-tagged oligomerization deficient LANA DBD (1008 to 1146 residues) K1055E/K1138S/K1140D/K1141D/R1039Q/R1040Q/A1121E/K1109A/D1110A mutant expressed in Escherichia coli BL21(DE3) assessed as inhibition of LANA interaction with 5'-Dy682-labeled viral DNA LBS1 probe at 500 uM preincubated with LANA-DBD for 60 mins followed by addition of DNA probe and measured after 30 mins by Electrophoretic mobility shift assay; conditions: time 90.0 min
[3] = as §1, with “LBS3” for “LBS2”; design: species or system Human gammaherpesvirus 8; method in brief: as §2
[4] = as §1, with “LBS1” for “LBS2”; design: species or system Human gammaherpesvirus 8; method in brief: as §2
[5] = system: Human gammaherpesvirus 8; assay: (§4) Inhibition of Kaposi's sarcoma herpesvirus wild type LANA CTD (934 to 1162 residues) expressed in Escherichia coli BL21 (DE3) assessed as inhibition of LANA interaction with 5'-Dy682-labeled viral DNA LBS1 probe at 250 uM preincubated with LANA CTD for 60 mins followed by addition of DNA probe and measured after 30 mins by Electrophoretic mobility shift assay; conditions: time 90.0 min
[6] = as §3, with “probe” for “probe at 500 uM”; design: species or system Human gammaherpesvirus 8
[7] = system: Human gammaherpesvirus 8; assay: as §1, with “LBS2 probe at 500 uM preincubated with” for “LBS2 probe preincubated with”; conditions: time 150.0 min
[8] = as §4, with “probe” for “probe at 250 uM”; design: species or system Human gammaherpesvirus 8
Method in brief: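 GST-tagged KSHV LANA CTD (aa934-1162), wild type and unmutated, binding an LBS1 probe in EMSA. Compounds were first screened at a single fixed final concentration, then run in a dose-response EMSA. LANA-DNA complex (upper) band intensities were normalized to 0-100% inhibition. IC50 came from a four-parameter dose-response fit.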

[9] = system: Human gammaherpesvirus 8; assay: Inhibition of Kaposi's sarcoma herpesvirus C-terminal His-tagged oligomerization deficient LANA DBD (1008 to 1146 residues) K1055E/K1138S/K1140D/K1141D/R1039Q/R1040Q/A1121E/K1109A/D1110A mutant expressed in Escherichia coli BL21(DE3) assessed as inhibition of LANA interaction with 5'-Dy682-labeled …; conditions: dose 250.0 µM, time 90.0 min
[10] = system: Human gammaherpesvirus 8; assay: Binding affinity to Kaposi's sarcoma herpesvirus C-terminal His-tagged oligomerization deficient LANA DBD (1008 to 1146 residues) K1055E/K1138S/K1140D/K1141D/R1039Q/R1040Q/A1121E/K1109A/D1110A mutant expressed in Escherichia coli BL21(DE3) at 500 uM by STD-NMR analysis
[11] = system: Human gammaherpesvirus 8; assay: as §3, with “LBS1+2+3” for “LBS1”, “125” for “500”; conditions: time 90.0 min
Method in brief: (§5)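 EMSA with the LANA DBD mutant as a dose-dependent test against higher-order complexes. Combined probes were LBS1+2 and LBS2+1+3. Inhibition was judged from loss of the LANA-DNA complex band.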

[12] = system: Human gammaherpesvirus 8; assay: as §3, with “LBS1+2” for “LBS1”, “62.5” for “500”; conditions: time 90.0 min; method in brief: as §5

| SMILES | IC50 [1] [µM] | inhibition [2] | also measured |
| --- | --- | --- | --- |
| O=C(O)c1ccc(-c2cn(-c3cncc(-c4cccc(CO)c4)c3)nn2)cc1 | > 250 | – | – |
| COC(=O)c1ccc2cncc(-n3cc(-c4ccc(C(=O)O)cc4)nn3)c2c1 | > 250 | – | – |
| Cc1cc(Sc2ccccc2)ncc1-n1cc(-c2ccc(C(=O)O)cc2)nn1 | 175 | inactive | – |
| Cc1cncc(-n2cc(-c3ccc(C(=O)O)cc3)nn2)c1 | 45 | 78% | – |
| O=C(O)c1ccc(-c2cn(-c3cncc(-c4ccc(CO)cc4)c3)nn2)cc1 | > 250 | – | – |
| O=C(O)c1ccc(-c2cn(-c3cncc(-c4ccoc4)c3)nn2)cc1 | 19 | 34% | – |
| N#Cc1ccc(-c2cn(-c3cccnc3)nn2)cc1 | > 250 | – | – |
| O=C(O)c1ccc(-c2cn(-c3ccc(Oc4cccnc4)cc3)nn2)cc1 | 19 | 100% | IC50 [3]: 25 µM; IC50 [4]: 15 µM; inhibition [5]: inactive; IC50 [6]: 64 µM |
| Nc1ccc(-c2cn(-c3cccnc3)nn2)cc1 | > 250 | – | – |
| Cc1cc(Oc2ccccc2)ncc1-n1cc(-c2ccc(C(=O)O)cc2)nn1 | 198 | inactive | – |
| OCc1ccc(-c2cn(-c3cccnc3)nn2)cc1 | – | – | inhibition [7]: inactive |
| COc1cccc(-c2cncc(-n3cc(-c4ccc(C(=O)O)cc4)nn3)c2)c1 | 110 | inactive | – |
| O=C(O)c1ccc(-c2cn(-c3cccnc3)nn2)cc1Cl | – | – | inhibition [7]: inactive |
| Cc1cc(-c2ccc(Cl)cc2)ncc1-n1cc(-c2ccc(C(=O)O)cc2)nn1 | 58 | 30% | – |
| CNc1ccc(-n2cc(-c3ccc(C(=O)O)cc3)nn2)cn1 | – | – | inhibition [7]: inactive |
| O=C(O)c1ccc(-c2cn(-c3ccc(Nc4ccccc4)nc3)nn2)cc1 | 110 | 29% | – |
| CCOC(=O)c1ccc(-c2cn(-c3cccnc3)nn2)cc1 | – | – | inhibition [7]: inactive |
| O=C(O)c1ccc(-c2cn(-c3cccnc3)nn2)cc1 | 17 | 82% | IC50 [3]: 19 µM; IC50 [4]: 20 µM; inhibition [5]: inactive; IC50 [8]: 435 µM; IC50 [6]: 426 µM |
| O=C(O)c1ccc(-c2cn(-c3cncc4ccccc34)nn2)cc1 | 33 | 96% | – |
| Cc1ccc(-c2cncc(-n3cc(-c4ccc(C(=O)O)cc4)nn3)c2)cc1C | – | – | inhibition [7]: inactive |
| O=C(O)c1ccc(-c2cn(-c3cncc(-c4ccccc4)c3Cl)nn2)cc1 | 38 | 100% | IC50 [3]: 45 µM; IC50 [4]: 55 µM; inhibition [5]: inactive; inhibition [9]: inactive |
| O=C(O)c1ccc(-c2cn(Cc3cccnc3)nn2)cc1 | > 250 | – | – |
| Cc1ccncc1-n1cc(-c2ccc(C(=O)O)cc2)nn1 | 86 | 39% | – |
| Cc1cc(Oc2ccc(F)cc2)ncc1-n1cc(-c2ccc(C(=O)O)cc2)nn1 | 134 | inactive | – |
| Cc1cc(Cl)ncc1-n1cc(-c2ccc(C(=O)O)cc2)nn1 | > 250 | – | – |
| O=C(O)c1ccc(-c2cn(-c3ccc(Oc4ccccc4)cc3)nn2)cc1 | – | – | inhibition [7]: inactive |
| O=C(O)c1ccc(-c2cn(-c3cncc4ccc(Cl)cc34)nn2)cc1 | 17 | 100% | IC50 [3]: 15 µM; IC50 [4]: 14 µM; inhibition [5]: inactive; IC50 [6]: 93 µM |

| SMILES | IC50 [1] [µM] | inhibition [2] | also measured |
| --- | --- | --- | --- |
| Cc1cc(Oc2cccc(F)c2)ncc1-n1cc(-c2ccc(C(=O)O)cc2)nn1 | 122 | inactive | – |
| COc1ccc(-c2cncc(-n3cc(-c4ccc(C(=O)O)cc4)nn3)c2)cc1 | – | – | inhibition [7]: inactive |
| COc1ccccc1-c1cncc(-n2cc(-c3ccc(C(=O)O)cc3)nn2)c1 | – | – | inhibition [7]: inactive |
| Cc1ccc2cncc(-n3cc(-c4ccc(C(=O)O)cc4)nn3)c2c1 | 8 | 100% | IC50 [3]: 8 µM; IC50 [4]: 9 µM; inhibition [5]: Active; IC50 [8]: 60 µM; Activity [10]: Active; IC50 [6]: 53 µM; inhibition [11]: Active; inhibition [12]: Active |
| Cc1cnccc1-n1cc(-c2ccc(C(=O)O)cc2)nn1 | – | – | inhibition [7]: inactive |
| Cc1cc(Oc2ccccc2F)ncc1-n1cc(-c2ccc(C(=O)O)cc2)nn1 | 64 | inactive | – |
| O=C(O)c1ccc(-c2cn(-c3cnccc3-c3ccccc3)nn2)cc1 | 18 | 100% | IC50 [3]: 42 µM; IC50 [4]: 52 µM; inhibition [5]: inactive; inhibition [9]: inactive |
| O=C(O)c1ccc(-c2cn(-c3ccc(O)nc3)nn2)cc1 | 214 | 75% | – |
| O=C(O)c1ccc(-c2cn(-c3cncc(-c4ccc(F)c(F)c4)c3)nn2)cc1 | > 250 | – | – |
| O=C(O)c1ccc(-c2cn(-c3cncc(F)c3)nn2)cc1 | – | – | inhibition [7]: inactive |
| Cc1cc(-c2ccccc2)ncc1-n1cc(-c2ccc(C(=O)O)cc2)nn1 | 36 | 36% | – |
| Cc1cc(-c2cccc(CO)c2)ncc1-n1cc(-c2ccc(C(=O)O)cc2)nn1 | 25 | 100% | IC50 [3]: 63 µM; IC50 [4]: 64 µM; inhibition [5]: inactive; inhibition [9]: inactive |
| N#Cc1ccc(-n2cc(-c3ccc(C(=O)O)cc3)nn2)cn1 | 52 | inactive | – |
| NC(=O)c1ccc(-c2cn(-c3cccnc3)nn2)cc1 | – | – | inhibition [7]: inactive |
| O=C(O)c1cccc(-c2cn(-c3cccnc3)nn2)c1 | > 250 | – | – |
| COc1ccc(-n2cc(-c3ccc(C(=O)O)cc3)nn2)cn1 | 218 | 11% | – |
| CC(=O)Nc1ccc(-c2cn(-c3cccnc3)nn2)cc1 | – | – | inhibition [7]: inactive |
| CC(C)Nc1ccc(-n2cc(-c3ccc(C(=O)O)cc3)nn2)cn1 | > 250 | – | – |
| COC(=O)c1ccc(-c2cn(-c3cccnc3)nn2)cc1 | – | – | inhibition [7]: inactive |
| O=C(O)c1ccc(-c2cn(-c3ccc(Oc4ccccc4)nc3)nn2)cc1 | – | – | inhibition [7]: inactive |
| O=C(O)c1ccc(-c2cn(-c3cnccc3Cl)nn2)cc1 | 29 | 94% | – |
| O=C(O)c1ccc(-c2cn(-c3cnc4ccccc4c3)nn2)cc1 | 70 | 61% | – |
| O=C(O)c1ccc(-c2cn(-c3cncc(-c4cccc(O)c4)c3)nn2)cc1 | 153 | 20% | – |
| Cc1cc(-c2ccccc2O)ncc1-n1cc(-c2ccc(C(=O)O)cc2)nn1 | 21 | 100% | IC50 [3]: 34 µM; IC50 [4]: 30 µM; inhibition [5]: inactive; IC50 [6]: 156 µM |
| COc1cc(F)cc(-c2cncc(-n3cc(-c4ccc(C(=O)O)cc4)nn3)c2)c1 | – | – | inhibition [7]: inactive |
| O=C(O)c1ccc(-c2cn(-c3cncc(-c4ccccc4)c3)nn2)cc1 | > 250 | – | – |

From ChEMBL document CHEMBL4706504, “Hit-to-lead optimization of a latency-associated nuclear antigen inhibitor against Kaposi's sarcoma-associated herpesvirus infections” (Eur J Med Chem, 2020)
